Laboratory results reported in ChEMBL document CHEMBL1151206, “Glycosidase-inhibiting pyrrolidines and pyrrolizidines with a long side chain in Scilla peruviana” (J Nat Prod, 2004).

Molecular target: not listed separately
Experiment: Inhibition of rice alpha-glucosidase by spectrophotometry
Parameters: species or system Oryza sativa

Row | SMILES | IC50 [µM]
1 | OCC(O)CC(O)[C@@H]1CC[C@@H]2[C@H](O)[C@H](O)[C@@H](CO)N21 (stereo not given in full) | 390
2 | OCC(O)CCCCC(O)CC(O)CCC[C@@H](O)[C@H]1N[C@H](CO)[C@@H](O)[C@@H]1O (stereo not given in full) | 265

System: maltase-glucoamylase (Rattus norvegicus)
Experiment: Inhibition of rat intestinal maltase at 1000 uM by spectrophotometry

Row | SMILES | inhibition [%]
3 | OCC(O)CC(O)[C@@H]1CC[C@@H]2[C@H](O)[C@H](O)[C@@H](CO)N21 (stereo not given in full) | < 50

System: Penicillium decumbens
Experiment: Inhibition of Penicillium decumbens alpha-L-rhamnosidase at 1000 uM by spectrophotometry
Method in brief: (§1)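 Commercial enzymes (P. decumbens alpha-L-rhamnosidase at pH 4.5, bovine epididymis alpha-L-fucosidase at pH 5.5, coffee bean alpha-galactosidase at pH 6.5) were incubated with 2 mM p-nitrophenyl glycoside in a 1 mL reaction. The reaction was stopped with 2 mL of 400 mM Na2CO3 and p-nitrophenol was read at 400 nm.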

Row | SMILES | inhibition [%]
4 | OCC(O)CC(O)[C@@H]1CC[C@@H]2[C@H](O)[C@H](O)[C@@H](CO)N21 (stereo not given in full) | < 50
5 | OCC(O)CCCCC(O)CC(O)CCC[C@@H](O)[C@H]1N[C@H](CO)[C@@H](O)[C@@H]1O (stereo not given in full) | < 50

Molecular target: T1, Beta-mannosidase (Rattus norvegicus, UniProt Q4FZV0)
T1 sequence (Q4FZV0 whole entry): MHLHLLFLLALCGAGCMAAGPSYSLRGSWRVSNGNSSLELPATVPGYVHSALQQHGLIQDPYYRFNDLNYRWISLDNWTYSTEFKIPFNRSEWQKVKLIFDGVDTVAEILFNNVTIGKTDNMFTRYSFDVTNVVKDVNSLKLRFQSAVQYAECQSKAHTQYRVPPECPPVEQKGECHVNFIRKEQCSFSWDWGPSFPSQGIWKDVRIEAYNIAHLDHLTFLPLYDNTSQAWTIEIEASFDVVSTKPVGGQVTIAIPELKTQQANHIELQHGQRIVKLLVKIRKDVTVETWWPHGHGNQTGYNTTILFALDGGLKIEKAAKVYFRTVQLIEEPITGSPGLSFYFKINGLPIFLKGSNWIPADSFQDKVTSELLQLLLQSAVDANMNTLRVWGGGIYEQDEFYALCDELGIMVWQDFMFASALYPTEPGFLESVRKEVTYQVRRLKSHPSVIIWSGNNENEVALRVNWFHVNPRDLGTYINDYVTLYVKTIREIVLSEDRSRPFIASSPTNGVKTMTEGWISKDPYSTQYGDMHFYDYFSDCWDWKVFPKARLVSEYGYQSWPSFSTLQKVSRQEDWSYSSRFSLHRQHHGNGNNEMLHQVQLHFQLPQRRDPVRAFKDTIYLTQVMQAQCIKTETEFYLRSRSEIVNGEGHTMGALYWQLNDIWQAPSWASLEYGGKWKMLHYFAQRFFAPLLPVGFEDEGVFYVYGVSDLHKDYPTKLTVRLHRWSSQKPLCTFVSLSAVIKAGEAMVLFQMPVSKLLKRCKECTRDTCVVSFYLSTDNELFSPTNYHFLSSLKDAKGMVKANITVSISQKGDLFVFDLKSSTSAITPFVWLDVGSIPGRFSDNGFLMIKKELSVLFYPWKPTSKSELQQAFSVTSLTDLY
Experiment: Inhibition of rat epididymis beta-mannosidase by spectrophotometry
Method in brief: (§2)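 Enzyme source was rat epididymal fluid purified from epididymis, assayed at pH 5.2 with 2 mM of the relevant p-nitrophenyl glycoside in a 1 mL reaction. The reaction was stopped with 2 mL of 400 mM Na2CO3 and p-nitrophenol was measured at 400 nm.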

Row | SMILES | IC50 [µM]
6 | OCC(O)CCCCC(O)CC(O)CCC[C@@H](O)[C@H]1N[C@H](CO)[C@@H](O)[C@@H]1O (stereo not given in full) | 9.3

Molecular target: not listed separately
Experiment: Inhibition of Caldocellum saccharolyticum beta-glucosidase by spectrophotometry
Parameters: species or system Caldicellulosiruptor saccharolyticus
Method in brief: (§3)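 Commercial enzyme assayed with the matching p-nitrophenyl glycoside (2 mM) in a 1 mL reaction, at pH 5.0 for the C. saccharolyticum and almond beta-glucosidases, pH 6.8 for bovine liver beta-galactosidase and pH 6.8 for yeast alpha-glucosidase. The reaction was stopped with 2 mL of 400 mM Na2CO3 and released p-nitrophenol was read at 400 nm. IC50 was determined.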

Row | SMILES | IC50 [µM]
7 | OCC(O)CC(O)[C@@H]1CC[C@@H]2[C@H](O)[C@H](O)[C@@H](CO)N21 (stereo not given in full) | 11.4
8 | OCC(O)CCCCC(O)CC(O)CCC[C@@H](O)[C@H]1N[C@H](CO)[C@@H](O)[C@@H]1O (stereo not given in full) | 0.08

Molecular target: T2, Lysosomal acid glucosylceramidase (Homo sapiens, UniProt P04062)
T2 sequence (P04062 whole entry): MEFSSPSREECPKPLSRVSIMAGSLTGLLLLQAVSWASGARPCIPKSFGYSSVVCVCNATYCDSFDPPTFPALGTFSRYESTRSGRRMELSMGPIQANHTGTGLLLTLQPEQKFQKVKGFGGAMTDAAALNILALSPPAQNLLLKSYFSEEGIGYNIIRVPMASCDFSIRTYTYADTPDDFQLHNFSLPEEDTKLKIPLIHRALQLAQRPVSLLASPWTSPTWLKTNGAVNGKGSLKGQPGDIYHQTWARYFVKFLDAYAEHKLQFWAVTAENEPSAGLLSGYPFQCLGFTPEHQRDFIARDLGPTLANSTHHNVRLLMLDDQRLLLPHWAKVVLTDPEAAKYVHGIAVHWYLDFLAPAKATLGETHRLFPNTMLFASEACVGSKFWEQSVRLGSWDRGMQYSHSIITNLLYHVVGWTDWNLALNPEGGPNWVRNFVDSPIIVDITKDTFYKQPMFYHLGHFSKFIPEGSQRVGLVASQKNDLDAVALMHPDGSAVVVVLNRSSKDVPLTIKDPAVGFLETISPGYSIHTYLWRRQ
Experiment: Inhibition of human placental beta-glucocerebrosidase by spectrophotometry
Method in brief: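 Human placental beta-glucocerebrosidase (Ceredase) was assayed at pH 5.5 with 2 mM p-nitrophenyl glycoside substrate in a 1 mL reaction. The reaction was stopped with 2 mL of 400 mM Na2CO3 and released p-nitrophenol was read at 400 nm.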

Row | SMILES | IC50 [µM]
9 | OCC(O)CCCCC(O)CC(O)CCC[C@@H](O)[C@H]1N[C@H](CO)[C@@H](O)[C@@H]1O (stereo not given in full) | 970

Molecular target: T3, Lysosomal acid glucosylceramidase (Homo sapiens) (UniProt P04062)
T3 sequence (whole entry): T2 sequence (P04062 whole entry)
Experiment: Inhibition of human placental beta-glucocerebrosidase at 1000 uM by spectrophotometry

Row | SMILES | inhibition [%]
10 | OCC(O)CC(O)[C@@H]1CC[C@@H]2[C@H](O)[C@H](O)[C@@H](CO)N21 (stereo not given in full) | < 50

Molecular target: T4, Tissue alpha-L-fucosidase (Bos taurus) (UniProt Q2KIM0)
T4 sequence (whole entry): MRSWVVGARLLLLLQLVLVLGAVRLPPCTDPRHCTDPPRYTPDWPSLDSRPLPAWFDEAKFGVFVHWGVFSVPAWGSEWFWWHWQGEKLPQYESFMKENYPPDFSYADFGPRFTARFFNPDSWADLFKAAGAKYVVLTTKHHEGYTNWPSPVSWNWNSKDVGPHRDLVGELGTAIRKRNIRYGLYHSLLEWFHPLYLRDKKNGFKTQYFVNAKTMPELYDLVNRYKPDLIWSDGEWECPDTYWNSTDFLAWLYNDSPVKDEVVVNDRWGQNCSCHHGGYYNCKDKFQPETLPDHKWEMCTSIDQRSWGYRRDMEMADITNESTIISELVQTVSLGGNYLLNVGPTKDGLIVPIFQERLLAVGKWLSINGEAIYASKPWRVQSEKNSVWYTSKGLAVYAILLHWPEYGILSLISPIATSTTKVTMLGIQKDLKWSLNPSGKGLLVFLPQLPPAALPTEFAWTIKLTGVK
Experiment: Inhibition of bovine epididymis alpha-L-fucosidase at 1000 uM by spectrophotometry
Method in brief: as §1

Row | SMILES | inhibition [%]
11 | OCC(O)CC(O)[C@@H]1CC[C@@H]2[C@H](O)[C@H](O)[C@@H](CO)N21 (stereo not given in full) | < 50
12 | OCC(O)CCCCC(O)CC(O)CCC[C@@H](O)[C@H]1N[C@H](CO)[C@@H](O)[C@@H]1O (stereo not given in full) | < 50

Molecular target: T5, Beta-galactosidase (Bos taurus, UniProt Q58D55)
T5 sequence (Q58D55 whole entry): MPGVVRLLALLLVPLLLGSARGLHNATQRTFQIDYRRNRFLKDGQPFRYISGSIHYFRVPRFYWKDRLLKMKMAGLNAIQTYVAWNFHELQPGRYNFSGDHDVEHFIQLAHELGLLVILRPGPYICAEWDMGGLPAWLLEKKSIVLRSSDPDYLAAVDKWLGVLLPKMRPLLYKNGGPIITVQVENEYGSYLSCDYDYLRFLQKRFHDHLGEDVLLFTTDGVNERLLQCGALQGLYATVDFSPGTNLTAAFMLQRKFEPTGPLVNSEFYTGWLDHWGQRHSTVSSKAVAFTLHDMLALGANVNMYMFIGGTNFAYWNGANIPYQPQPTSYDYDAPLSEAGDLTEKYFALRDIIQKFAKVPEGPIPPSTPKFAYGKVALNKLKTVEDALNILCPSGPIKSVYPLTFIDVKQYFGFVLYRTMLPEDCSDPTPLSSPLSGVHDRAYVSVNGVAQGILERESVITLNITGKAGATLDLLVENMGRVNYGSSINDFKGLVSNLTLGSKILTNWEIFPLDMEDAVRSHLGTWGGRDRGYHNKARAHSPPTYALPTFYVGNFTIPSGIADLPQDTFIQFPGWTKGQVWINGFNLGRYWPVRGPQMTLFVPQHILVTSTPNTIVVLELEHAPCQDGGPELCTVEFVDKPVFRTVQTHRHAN
Experiment: Inhibition of bovine liver beta-galactosidase by spectrophotometry
Method in brief: as §3

Row | SMILES | IC50 [µM]
13 | OCC(O)CC(O)[C@@H]1CC[C@@H]2[C@H](O)[C@H](O)[C@@H](CO)N21 (stereo not given in full) | 920
14 | OCC(O)CCCCC(O)CC(O)CCC[C@@H](O)[C@H]1N[C@H](CO)[C@@H](O)[C@@H]1O (stereo not given in full) | 0.09

Species on record: Rattus norvegicus
Experiment: Inhibition of rat epididymis alpha-mannosidase at 1000 uM by spectrophotometry
Method in brief: as §2

Row | SMILES | inhibition [%]
15 | OCC(O)CC(O)[C@@H]1CC[C@@H]2[C@H](O)[C@H](O)[C@@H](CO)N21 (stereo not given in full) | < 50
16 | OCC(O)CCCCC(O)CC(O)CCC[C@@H](O)[C@H]1N[C@H](CO)[C@@H](O)[C@@H]1O (stereo not given in full) | < 50

Molecular target: T6, Beta-mannosidase (Rattus norvegicus) (UniProt Q4FZV0)
T6 sequence (whole entry): T1 sequence (Q4FZV0 whole entry)
Experiment: Inhibition of rat epididymis beta-mannosidase at 1000 uM by spectrophotometry

Row | SMILES | inhibition [%]
17 | OCC(O)CC(O)[C@@H]1CC[C@@H]2[C@H](O)[C@H](O)[C@@H](CO)N21 (stereo not given in full) | < 50

Molecular target: not listed separately
Experiment: Inhibition of yeast alpha-glucosidase by spectrophotometry
Parameters: species or system Saccharomyces cerevisiae
Method in brief: as §3

Row | SMILES | IC50 [µM]
18 | OCC(O)CC(O)[C@@H]1CC[C@@H]2[C@H](O)[C@H](O)[C@@H](CO)N21 (stereo not given in full) | 650
19 | OCC(O)CCCCC(O)CC(O)CCC[C@@H](O)[C@H]1N[C@H](CO)[C@@H](O)[C@@H]1O (stereo not given in full) | 220

Molecular target: not listed separately
Experiment: Inhibition of almond beta-glucosidase by spectrophotometry
Parameters: species or system Prunus dulcis
Method in brief: as §3

Row | SMILES | IC50 [µM]
20 | OCC(O)CC(O)[C@@H]1CC[C@@H]2[C@H](O)[C@H](O)[C@@H](CO)N21 (stereo not given in full) | 25.4
21 | OCC(O)CCCCC(O)CC(O)CCC[C@@H](O)[C@H]1N[C@H](CO)[C@@H](O)[C@@H]1O (stereo not given in full) | 6.6

Molecular target: Alpha-galactosidase (Coffea arabica) (UniProt Q42656)
Experiment: Inhibition of coffee bean alpha-galactosidase at 1000 uM by spectrophotometry
Method in brief: as §1

Alpha-galactosidase (Coffea arabica), sequence (Q42656 16-378 limits assumed): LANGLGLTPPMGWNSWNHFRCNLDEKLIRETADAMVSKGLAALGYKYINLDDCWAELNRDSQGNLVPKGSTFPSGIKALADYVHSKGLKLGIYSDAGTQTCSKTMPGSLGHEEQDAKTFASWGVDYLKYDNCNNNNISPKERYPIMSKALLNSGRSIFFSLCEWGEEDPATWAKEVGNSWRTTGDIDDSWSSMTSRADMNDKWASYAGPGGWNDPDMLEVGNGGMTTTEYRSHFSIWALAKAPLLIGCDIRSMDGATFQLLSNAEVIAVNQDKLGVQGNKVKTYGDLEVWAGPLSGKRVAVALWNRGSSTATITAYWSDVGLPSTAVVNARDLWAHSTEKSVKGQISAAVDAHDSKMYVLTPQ

Row | SMILES | inhibition [%]
22 | OCC(O)CC(O)[C@@H]1CC[C@@H]2[C@H](O)[C@H](O)[C@@H](CO)N21 (stereo not given in full) | < 50
23 | OCC(O)CCCCC(O)CC(O)CCC[C@@H](O)[C@H]1N[C@H](CO)[C@@H](O)[C@@H]1O (stereo not given in full) | < 50

Species on record: Rattus norvegicus
Experiment: Inhibition of rat epididymis beta-galactosidase at 1000 uM by spectrophotometry
Method in brief: as §2

Row | SMILES | inhibition [%]
24 | OCC(O)CC(O)[C@@H]1CC[C@@H]2[C@H](O)[C@H](O)[C@@H](CO)N21 (stereo not given in full) | < 50
25 | OCC(O)CCCCC(O)CC(O)CCC[C@@H](O)[C@H]1N[C@H](CO)[C@@H](O)[C@@H]1O (stereo not given in full) | < 50
